# Mdm2 MdmX PPI = human Mdm2/MdmX binding inhibition | O15151+Q00987 | SaOS-2 split-luciferase Mdm2/MdmX complementation, luminescence | inhibition, % at 8 µM | hit rate 3% among 330,000 | AID 485346;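 active means inhibition of at least 50% at 8 µM in the primary screen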
# CSC inhib = blocks cancer stem cells; cancer stem cell-like cells viability, luminescence; inhibition, % at 7.5 µM; hit rate 1.1% among 300,000; AID 2717; in the data active means inhibition above about 75%; inconclusive means no clear call, values can overlap the other calls; tested in HMLE shEcad cells
# XBP1 UPR activ = activators of adaptive arm of unfolded protein response (XBP1); CHO-XBP1 luciferase reporter, IRE1-XBP1 UPR activation, luminescence; percent of tunicamycin response, DMSO as zero; hit rate 0.33% among 330,000; activation, % at 20 µM;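 active means versus positive control, 20 µM dose yields 30% or more activation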
#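 Material: IRE1-XBP1 luciferase reporter CHO line / Quantity: one thousand reporter cells per well / Buffer or medium: F12 with 10% serum / Compound: 20 µM single concentration, DMSO 1% / Times: 6 h treatment, 37 °C / Detection: Steady-Glo luciferase glow luminescence, 10 min after reagent addition / Benchmarks: tunicamycin high, DMSO low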
# UPR CHOP act = activators of apoptotic arm of unfolded protein response (CHOP); CHO-CHOP luciferase reporter, UPR activation, luminescence; percent of tunicamycin response over DMSO baseline; activation, % at 10 µM; hit rate 0.34% among 330,000; AID 449763;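 active means at 10 µM dose, activation of 40% or more, normalized to positive control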
#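 Evaluation: % reporter activation, DMSO baseline versus tunicamycin full activation; System: CHO-CHOP luciferase reporter cell line; Input: 500 cells/well; Incubation: 6 h compound treatment, 37 °C; Measured by: Steady-Glo luciferase luminescence; Dosing: one dose, 10 µM in 0.5% DMSO; Buffer or medium: F12 medium, 10% FBS; Benchmarks: positive tunicamycin 10 µg/mL, negative DMSO alone.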
# Beta cell apopt = beta cell apoptosis inhibition. INS-1E cytokine-induced death, ATP luminescence, 48 h; percent of positive-control rescue, neutral wells zero. protection from apoptosis, % (concentration not given with the values). hit rate 0.8% among 300,000. AID 435005;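 active means Every replicate reaches about 75%, or at least half do and their mean reaches it too, limit read from the data; inconclusive means At least half of replicates reach the limit but their mean does not; inactive means Under half of replicates reach the limit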;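 further: higher means more ATP so stronger rescue from cytokine killing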
# SKKanGAS inh = SKKanGAS growth inhibition; S. pyogenes SKKanGAS, kanamycin growth, BacTiter-Glo, 6 h; inhibition, % at 7.5 µM; hit rate 1.3% among 300,000; AID 1662;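 active means mean replicate score, as percent of positive control median, at least 50; inconclusive means mean below 50 but one replicate at or above 50; inactive means mean and every replicate below 50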;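 further: strain carries kanamycin resistance gene driven by streptokinase promoter and grows in 40 µg/ml kanamycin; loss of luminescence reflects streptokinase promoter inhibition or plain growth inhibition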
# Hits are given with their value; . = inactive; ? = inconclusive; / = no result given. Sampled rows, rich in hits. Any-hit rate of the full collection: about 4.8%.
SMILES,Mdm2 MdmX PPI,CSC inhib,XBP1 UPR activ,UPR CHOP act,Beta cell apopt,SKKanGAS inh
CCN1CCN(c2ccc(NC(=O)COc3ccc([N+](=O)[O-])cc3)cc2)CC1,.,.,.,.,.,.
Cc1ccc(C(=O)N2CCCC(C(=O)Nc3cccc(-c4ccc(F)cc4)c3)C2)cn1 (stereo not given),.,.,.,.,.,.
OC(COC(c1ccccc1)c1ccccc1)CN1CCc2ccccc2C1 (stereo not given),.,.,.,.,.,.
CN(C)CCOc1ccc(/C(=C(/CCCl)c2ccccc2)c2ccccc2)cc1,.,/,.,.,/,101
CCOc1ccc2nc(N(CCN(C)C)C(=O)c3ccc4c(c3)CCCC4)sc2c1,.,.,.,.,.,.
c1ccc(-c2nc(C3CCCCC3)c3sccc3n2)cc1,.,.,.,.,.,84
CCN1CCN(CCCOc2ccc(-c3ccccc3)cc2)CC1,.,125,.,.,.,.
Clc1ccc(C(c2ccccc2Cl)C(Cl)Cl)cc1 (stereo not given),.,98,.,.,/,/
CCCn1c(N)c(C(=O)CSc2nc3ccccc3c(=O)n2Cc2ccccc2)c(=O)[nH]c1=O,.,.,.,.,.,.
COc1ccc(NC(=O)c2cc(-c3ccccc3Cl)on2)cc1,.,.,.,.,.,.
O=C(CN(C(=O)CCC(=O)Nc1ccccn1)c1ccc(F)cc1)NCc1ccc(F)cc1,.,.,.,.,.,.
Cn1c(N)c(C(=O)COC(=O)CCCc2c[nH]c3ccccc23)c(=O)n(C)c1=O,.,.,.,.,.,75.2
O=C(CCNc1ccc(Br)cc1)c1cccc([N+](=O)[O-])c1,.,.,.,.,.,.
CC(=O)N1CCc2c(sc(NC(=O)Cc3ccc(C)cc3C)c2C#N)C1,.,.,.,.,.,.
Cc1ccc(NC(=O)c2cc(S(=O)(=O)N3CCCCC3)c[nH]2)cc1C,.,.,.,.,.,.
Cc1onc(C(=O)Nc2cccc(C(F)(F)F)c2)c1[N+](=O)[O-],.,/,.,.,/,.
Brc1cccc(OCCN2CCc3ccccc3C2)c1,.,84,.,.,.,.
Cn1nc(C(C)(C)C)cc1C(=O)NCc1ccc(N2CCCC2=O)cc1,.,.,.,.,116,.
Cc1ccc(CSc2nc3sc(C)c(C)c3c(=O)n2Cc2ccco2)cc1,.,?,.,.,.,78
O=[N+]([O-])c1ccc(CP(=O)(c2ccccc2)c2ccccc2)cc1,.,81,.,.,.,.
CCOC(=O)c1nc2c(=O)n(C)c(=O)n(C)c2n(C)c1=O,.,.,.,.,.,.
Cc1nnc(SCC2=C(C(=O)O)N3C(=O)C(NC(=O)Cn4nc(C(F)F)c(Cl)c4C)C3SC2)s1 (stereo not given),.,.,.,.,.,96
CCn1c(Oc2ccccc2)nc2c1c(=O)n(C)c(=O)n2C,.,.,.,.,.,.
CCC1(C)Cc2ccccc2-c2c1c(=O)n(Cc1ccccc1)c1nnnn21 (stereo not given),.,135,.,.,.,69
O=[N+]([O-])/C=C/c1cn(Cc2ccc(F)cc2)c2ccccc12,.,137.0,.,.,78.2,.
SMILES,Mdm2 MdmX PPI,CSC inhib,XBP1 UPR activ,UPR CHOP act,Beta cell apopt,SKKanGAS inh
O=C(NCc1ccco1)c1cc(S(=O)(=O)N2CCCC2)ccc1Cl,.,.,.,.,.,.
COc1ccc(OC)c(NC(=O)CSc2nnc(-c3cnccn3)n2C)c1,.,.,.,.,.,.
COc1ccc(C(=O)NC(=S)N(Cc2ccccc2)Cc2ccccc2)cc1,.,.,.,.,.,96.1
Cc1cccc(CCN2C(Nc3ccccc3)=NC[C@@H]2CC(C)C)c1,.,.,.,.,.,/
O=C(NC12CC3CC(CC(C3)C1)C2)c1ccc([N+](=O)[O-])o1,.,80,.,.,.,93
CC(C)(C)[C@H]1COC(=O)[C@H](NC(=O)OCC2c3ccccc3-c3ccccc32)C/C=C\C[C@@H](CC(=O)N[C@@H](CO)Cc2ccccc2)C(=O)N1,.,/,.,.,.,/
O=C(Cc1ccccc1)NNc1ccc2ccccc2c1,.,88,.,.,.,.
COc1ccc(CNCC(O)COc2ccc(C(C)(C)c3ccccc3)cc2)cc1 (stereo not given),.,109,.,.,.,.
O=C(COC(=O)c1ccccn1)Nc1nc(-c2cccc([N+](=O)[O-])c2)cs1,.,/,.,.,.,.
CCOc1cc2[nH]c(=O)n(CCC(=O)N3CCN(c4ccccc4OC)CC3)c(=O)c2cc1OCC,.,.,.,.,.,.

# Source: PubChem BioAssay (several laboratories)
